From ChEMBL document CHEMBL1132281, “Compounds that activate the mouse melanocortin-1 receptor identified by screening a small molecule library based upon the beta-turn” (J Med Chem, 1999)

Biological target: Melanocyte-stimulating hormone receptor (Mus musculus, UniProt Q01727)
Experiment: Agonistic activity against mouse Melanocortin 1 receptor (mMC1R)
Type: functional
Summary of the method: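 HEK-293 cells (DMEM, 10% fetal calf serum) stably expressing the mouse receptor (pCDNA3, G418 selection) were transfected with a CRE/β-galactosidase reporter. At 48 h post-transfection, cells were stimulated for 6 h in DMEM with 0.1 mg/mL BSA and 0.1 mM IBMX, at 10^-4 to 10^-10 M in triplicate. Lysates were read with ONPG at 37° (OD405), and the data were normalized to protein (OD595) and to forskolin (10^-4 M).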

Chain of Melanocyte-stimulating hormone receptor (Q01727 whole entry): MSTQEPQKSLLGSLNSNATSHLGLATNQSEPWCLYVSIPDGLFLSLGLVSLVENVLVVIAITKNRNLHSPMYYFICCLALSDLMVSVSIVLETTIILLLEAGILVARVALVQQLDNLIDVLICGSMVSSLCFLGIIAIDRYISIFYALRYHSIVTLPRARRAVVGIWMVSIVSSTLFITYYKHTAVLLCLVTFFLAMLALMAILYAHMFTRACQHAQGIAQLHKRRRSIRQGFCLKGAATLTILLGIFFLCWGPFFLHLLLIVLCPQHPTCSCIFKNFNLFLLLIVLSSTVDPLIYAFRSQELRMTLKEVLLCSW

With CC(=O)N[C@@H](Cc1c[nH]cn1)C(=O)N[C@H](Cc1ccccc1)C(=O)N[C@@H](CCC(N)=O)C(=O)N[C@H](Cc1c[nH]c2ccccc12)C(N)=O as the compound, how does the EC50 read?
Its EC50 is 100 µM.

How did the EC50 turn out when CC(=O)N[C@@H](Cc1cnc[nH]1)C(=O)N[C@H](Cc1ccccc1)C(=O)N[C@@H](C)C(=O)N[C@H](Cc1c[nH]c2ccccc12)C(N)=O was run?
Its EC50 is > 100 µM.

CC(=O)N[C@@H](Cc1c[nH]cn1)C(=O)N[C@H](Cc1ccccc1)C(=O)N[C@@H](CCCCN)C(=O)N[C@H](Cc1c[nH]c2ccccc12)C(N)=O was tested. Which EC50 did it give?
The EC50 was > 100 µM.

Which EC50 does the source give for CC(=O)N[C@H](Cc1ccccc1)C(=O)N[C@@H](CCCCN)C(=O)N[C@H](Cc1c[nH]c2ccccc12)C(N)=O here?
Its EC50 is > 100 µM.

For CC(=O)N[C@@H](Cc1c[nH]cn1)C(=O)N[C@H](Cc1ccccc1)C(=O)NCC(=O)N[C@H](Cc1c[nH]c2ccccc12)C(N)=O, which EC50 is on record?
The EC50 was > 100 µM.

Which EC50 does the source give for NCCCC[C@H]1NC(=O)[C@H](Cc2c[nH]c3ccccc23)SCCN(CCc2ccccc2)C1=O here?
The EC50 was 63.4 µM.

With O=C1[C@H]2CCCN2C(=O)C(Cc2ccc3ccccc3c2)SCCN1CCc1c[nH]c2ccccc12 (stereo not given in full) as the compound, how does the EC50 read?
Its EC50 is 42.5 µM.

Which EC50 does the source give for CC(=O)N[C@H](Cc1ccccc1)C(=O)NCC(=O)N[C@H](Cc1c[nH]c2ccccc12)C(N)=O here?
The EC50 was 100 µM.

CC(=O)N[C@H](Cc1ccccc1)C(=O)N[C@@H](C)C(=O)N[C@H](Cc1c[nH]c2ccccc12)C(N)=O was tested. Which EC50 did it give?
Its EC50 is > 100 µM.

How did the EC50 turn out when CC(=O)N[C@H](Cc1ccccc1)C(=O)N[C@@H](CCC(N)=O)C(=O)N[C@H](Cc1c[nH]c2ccccc12)C(N)=O was run?
The EC50 was 100 µM.
